Bioassay records from PubChem.
Hck-Nef inh: inhibitors of Nef-activated human Hck kinase, primary screen, biochemical, Z-Lyte FRET, 384-well, Hck-YEEI; inhibition, % at 20 µM; Recombinant Hck-YEEI plus Nef, Z-Lyte FRET kinase assay; 220,000 tested, 0.68% active; Tyrosine-protein kinase HCK (Homo sapiens), P08631;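 active = Hck-Nef kinase inhibition above about 50%, limit read from the data; inactive = inhibition below that limit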;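 note: 0% = DMSO with Hck plus Nef and 100% = Hck alone without Nef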
Target sequence (P08631 whole entry, looked up): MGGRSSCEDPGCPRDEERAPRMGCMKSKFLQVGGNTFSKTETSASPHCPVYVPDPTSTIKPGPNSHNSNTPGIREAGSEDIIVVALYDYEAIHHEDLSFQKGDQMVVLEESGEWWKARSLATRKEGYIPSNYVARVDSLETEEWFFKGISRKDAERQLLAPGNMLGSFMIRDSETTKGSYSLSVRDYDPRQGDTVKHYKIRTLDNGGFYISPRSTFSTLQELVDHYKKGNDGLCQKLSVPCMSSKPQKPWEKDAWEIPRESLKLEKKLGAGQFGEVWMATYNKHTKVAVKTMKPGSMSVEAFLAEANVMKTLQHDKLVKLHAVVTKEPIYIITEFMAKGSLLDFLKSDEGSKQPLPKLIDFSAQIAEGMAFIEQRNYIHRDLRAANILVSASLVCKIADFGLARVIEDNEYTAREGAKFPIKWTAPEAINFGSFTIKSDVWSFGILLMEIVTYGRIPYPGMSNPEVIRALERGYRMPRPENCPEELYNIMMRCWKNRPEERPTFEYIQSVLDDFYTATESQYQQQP
Tb hexokinase: Trypanosoma brucei hexokinase 1 inhibitors, primary screen, biochemical, G6PDH-coupled NADH absorbance, MLSCN library | recombinant TbHK1, G6PDH-coupled NADH A340 | inhibition, % at 10 µM | 220,000 tested, 0.11% active | AID 1430, 2008;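 active = inhibition of 50% or more in the single-dose primary screen; inactive = inhibition below 50%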
Runt-SMMHC FRET: inhibitors of RUNX1 Runt–CBFb-SMMHC binding, primary screen, biochemical, FRET, Cerulean-Runt, Venus-CBFb-SMMHC, uHTS | Cerulean-Runt/Venus-CBFb-SMMHC FRET ratio 530/480, 1 h | inhibition, % at 20 µM | 220,000 tested, 0.74% active | AID 1434, 2008;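 active = mean inhibition across duplicate retests at 20 µM reaching about 50%, limit read from the data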;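 note: 0% = DMSO wells and 100% = wells with excess untagged CBFb-SMMHC; inhibitors lower the FRET ratio by blocking Runt binding to CBFb-SMMHC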
p97 inhibitor: inhibitors of human p97 ATPase, primary screen, biochemical | Transitional endoplasmic reticulum ATPase (Homo sapiens), P55072 | recombinant p97 ATPase, Kinase-Glo ATP luminescence, 3 h | inhibition, % at 8 µM | 220,000 tested, 0.42% active | AID 1481, 2009; in the data active = inhibition above about 15%;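 note: 0% = DMSO vehicle and 100% = wells lacking enzyme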
RanGTP-Imp inh: inhibitors of RanGTP-importin-beta interaction, primary screen, biochemical, FRET, CFP-Ran, YFP-importin-beta, homogeneous; cell-free CFP-Ran/YFP-importin-beta FRET ratio; inhibition, % (concentration not given with the values); 300,000 tested, 1.1% active; AID 2216, 2009;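 active = more than half of the replicate wells show a fall in the fluorescence ratio signal beyond about 16%, limit read from the data, passing the limit was not always enough; inconclusive = exactly half of the replicate wells pass the set limit; inactive = fewer than half of replicates pass the limit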;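 note: 0% = DMSO wells and 100% = Ran loaded with GDP instead of GTP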
Runt-CBFb FRET: inhibitors of RUNX1 Runt–CBFb binding, primary screen, biochemical, FRET, Cerulean-Runt, Venus-CBFb, uHTS; inhibition, % at 20 µM; 220,000 tested, 0.46% active; AID 1496, 2009; Cerulean-Runt/Venus-CBFb FRET ratio 530/480, 1 h;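 active = inhibition over about 50% at 20 µM in the single-dose screen, limit read from the data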;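 note: 0% = DMSO wells and 100% = excess unlabeled CBFb competitor control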
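Assay system: Cerulean-Runt domain / Medium: Tris 50 mM pH 7.5, KCl, K2SO4, 0.01% BSA / Timing: protein complex preformed 1 h, compound exposure 1 h, room temperature, dark / Measured by: FRET, excitation 422 nm, emission at 530 and 480 nm / Evaluation: loss of energy transfer signal / Control set: 5 µM unlabeled CBFb as full-inhibition high control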
Numbers without * were called inactive; ? = inconclusive; . = not tested or not shown. Most compounds without a hit are left out; they make up all but 2.1% or so of the library.

SMILES | Hck-Nef inh | Tb hexokinase | Runt-SMMHC FRET | p97 inhibitor | RanGTP-Imp inh | Runt-CBFb FRET
Cc1ccc(S(=O)(=O)/N=C2/C=C(Sc3ncn[nH]3)C(=O)c3ccccc32)cc1 | 5 | 35 | 43 | 23* | . | 14
CCOc1ccc(C(=O)NCC(=O)NNC(=O)CN(C)S(=O)(=O)c2ccc(Cl)cc2)cc1 | . | . | . | . | 3 | .
CCN(CC)S(=O)(=O)c1ccc2[nH]c(=O)cc(C(=O)Nc3cccc(C(C)=O)c3)c2c1 | 23 | -5 | 4 | 1 | 4 | 0
Cc1oc(-c2ccccc2)[n+]([O-])c1C | -1 | -5 | 0 | -1 | -4 | 1
COc1ccc(CN(C(C)=O)c2ccccc2C(=O)O)cc1 | 13 | -8 | -1 | 3 | 3 | -1
O=C(Cc1ccc(F)cc1)Nc1nnc(SCC(=O)NC2CCCC2)s1 | 15 | -2 | -1 | 3 | 27* | 0
CC(Oc1ccccc1)C(=O)N=C1SC2CS(=O)(=O)CC2N1Cc1ccccc1 (configuration not stated) | . | . | . | . | 1 | .
CC(C)n1c(=NC(=O)c2ccco2)c(C#N)cc2c(=O)n3ccccc3cc21 | 25 | -6 | 83* | 3 | 107* | 5
C/C(=N\NC(=O)c1nnn(-c2nonc2N)c1C(C)C)c1cc(C)sc1C | . | . | . | . | 97* | .
COc1cc(-n2nc(C)c3c2OC(N)=C(C#N)C3c2ccccc2)c(Cl)c(Br)c1O (configuration not stated) | 1 | 4 | 8 | 9 | 65* | 5
Cc1c(O)ccc2c(CN3CCOCC3)cc(=O)oc12 | . | . | . | . | 53* | .
Cc1ccc(S(=O)(=O)N(C)CC(=O)Nc2cc(C)ccn2)cc1 | . | . | . | . | 4 | .
Cc1ccc(C(=O)/C=C/NCc2ccc(F)cc2)cc1 | 5 | -12 | -1 | 3 | 31* | 2
COc1cc(C(=O)NCCCNc2nc3c(C)cc(C)cc3cc2C#N)cc(OC)c1OC | 34 | -5 | 23 | 11 | 2 | 16
O=C1OCC2OC(O)C(O)C(O)C2OC(=O)c2cc(O)c(O)c(O)c2-c2c(O)c(O)c3oc(=O)c4c(c(O)c(O)c5oc(=O)c2c3c54)-c2c1cc(O)c(O)c2O (configuration not stated) | 4 | 54* | 6 | . | . | 43
CCCN1CCc2c(sc(NC(=S)NC(=O)c3ccccc3)c2C#N)C1 | 0 | -2 | 93* | -1 | 159* | 3
COc1c(C)cc(C(=O)C2CCCN(S(=O)(=O)N(C)C)C2)cc1C (configuration not stated) | . | . | . | . | 4 | .
N#CC1=C(N)N(c2ccccc2C#N)C2=C(C(=O)CCC2)C1c1ccsc1 (configuration not stated) | 1 | -7 | 18 | 1 | 30* | 15
CCCCC(=O)Nc1ccc(NC(=O)C(C)C)cn1 | 1 | -3 | -2 | -2 | -2 | -2
Cc1ccsc1-c1nc(CN2C[C@@H](C)O[C@@H](C)C2)c(C)o1 | 19 | 2 | 4 | -4 | 2 | 0
Cc1cc(=O)n2c3ccccc3n(CC(O)CN3CCOCC3)c2c1C#N (configuration not stated) | -7 | -26 | 1 | 5 | 130* | -1
Cc1ccc(OC(C)C(=O)N(C)Cc2ccccc2)c([N+](=O)[O-])n1 (configuration not stated) | . | . | . | . | -2 | .
Cc1ccc(-c2cc(-c3ccccc3)c3c(N)c(S(C)(=O)=O)sc3n2)cc1 | 2 | -16 | 89* | 1 | -4 | 40
CCCN1C=CC(=C/C=C(\C#N)C(=O)OCC)C=C1 | -1 | 2 | -92 | 4 | ? | -42
O=C(O[C@@H]1Cc2c(O)cc(O)cc2O[C@@H]1c1cc(O)c(O)c(O)c1)c1cc(O)c(O)c(O)c1 | . | . | 17 | 42* | 4 | 41
SMILES | Hck-Nef inh | Tb hexokinase | Runt-SMMHC FRET | p97 inhibitor | RanGTP-Imp inh | Runt-CBFb FRET
COc1cccc(/C(O)=C2/C(=O)C(=O)N(c3cc(C)on3)C2c2cccs2)c1 (configuration not stated) | 1 | -22 | 145* | 7 | 1 | 77*
CCOCCCNc1nc2nc3ccc(C)cn3c(=O)c2cc1C(=O)NCC1CCCO1 (configuration not stated) | 199* | -1 | . | 3 | -1 | .
CCN1/C(=C2/SC(=S)N(NC(C)=O)C2=O)Sc2ccccc21 | . | . | . | . | -74 | .
Cc1cc(/C=C2/NC(=O)NC2=O)c(C)n1-c1ccc(N2CCOCC2)cc1 | -21 | -14 | 2 | 1 | ? | -1
O=C(NCCN1CCCC1)c1ccc2c(c1)N(Cc1ccccc1)C(=O)c1ccccc1S2(=O)=O | . | . | . | . | 1 | .
Cc1cc(C)nc(NC=C2C(=O)OC(C)(C)OC2=O)n1 | 8 | -23 | 1 | 2 | 0 | 2
CN1CCc2c(sc3c2C(=O)NC(c2ccccn2)N3)C1 (configuration not stated) | 7 | -8 | 65* | 2 | 133* | 99*
O=C(O)CC(CCc1ccccc1)OC1OC(CO)C(O)C(O)C1O (configuration not stated) | 49 | 73* | -3 | . | . | 10
N#Cc1c(C(F)(F)F)cc(=O)n2c1[nH]c1ccccc12 | . | . | . | . | 91* | .
COC(=O)C1=CNC=C(C(=O)OC)C1c1cccc(OC)c1 | 39 | -10 | 100* | -1 | 6 | 42
Nc1c(Cl)ncnc1N/N=C/c1ccc2ccccc2n1 | 6 | 43 | -13 | 5 | . | -11
CCCCN(C(=O)Cc1coc2cc(C)c(C)cc12)c1c(N)n(Cc2ccccc2)c(=O)[nH]c1=O | . | . | . | . | -3 | .
O=C(CCNC(=O)c1ccccc1Cl)NCC(c1ccco1)N1CCCC1 (configuration not stated) | . | . | . | . | 6 | .
CC(=O)/C=C(\C)N=Nc1c(O)[nH]c2ccccc12 | 1 | -3 | -8 | -6 | -2 | -5
CCc1nnc(NS(=O)(=O)c2ccc(N/C=C/C(=O)c3ccc(OC)cc3)cc2)s1 | 33 | -18 | 50* | 5 | 3 | 11
O=C(NCc1cccnc1)[C@@H]1CC=C[C@@H]2CCN(Cc3ccccc3)C(=O)[C@@H]21 | . | . | . | . | -3 | .
CCCCn1c(NC(=O)CC)c(C#N)c2nc3ccccc3nc21 | 23 | -6 | 11 | 5 | 5 | 4
O=C(c1ccco1)[C@@H]1[C@@H]2C(=O)N(c3ccc(F)cc3)C(=O)[C@@H]2C2c3ccccc3C=CN21 (some centres not stated) | 1 | -10 | -45 | 9 | 45* | -13
CC(C)(C)OC(=O)N1CC=C2C(C#N)=C(N)C(C#N)(C#N)[C@H](c3cccnc3)[C@H]2C1 | -2 | -3 | 29 | 4 | 18* | 16
